What was measured:
OVCAR-3 = assay: Cytotoxicity against human OVCAR3 cells assessed as cell growth at 10 uM after 48 hrs relative to control; format: functional; conditions: OVCAR-3, 48 h, read-out: Activity
How it was run: (§1)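 Run at the National Cancer Institute as a single-dose screen across its 60-cell-line cancer panel. Compound was tested at 10 micromolar, and growth was expressed as a percentage of negative-control cultures.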

SN12C = assay: Cytotoxicity against human SN12C cells assessed as cell growth at 10 uM after 48 hrs relative to control; format: functional; conditions: read-out: Activity
How it was run: (§2)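 Submitted to the National Cancer Institute for a single-dose screen at 10 micromolar against 60 cancer cell lines. Growth is expressed relative to negative-control cultures.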

SK-MEL-5 = assay: Cytotoxicity against human SK-MEL-5 cells assessed as cell growth at 10 uM after 48 hrs relative to control; format: functional; conditions: SK-MEL-5, 48 h, read-out: Activity; how it was run: as §1
UACC-257 = assay: Cytotoxicity against human UACC257 cells assessed as cell growth at 10 uM after 48 hrs relative to control; format: functional; conditions: UACC-257, 48 h, read-out: Activity; how it was run: as §2
LOX IMVI = assay: Cytotoxicity against human LOXIMVI cells assessed as cell growth at 10 uM after 48 hrs relative to control; format: functional; conditions: read-out: Activity; how it was run: as §1
OVCAR-8 = assay: Cytotoxicity against human OVCAR8 cells assessed as cell growth at 10 uM after 48 hrs relative to control; format: functional; conditions: OVCAR-8, 48 h, read-out: Activity; how it was run: as §1
SW-620 = assay: Cytotoxicity against human SW620 cells assessed as cell growth at 10 uM after 48 hrs relative to control; format: functional; conditions: SW-620, 48 h, read-out: Activity; how it was run: as §2
NCI/ADR-RES = assay: Cytotoxicity against human NCI/ADR-RES cells assessed as cell growth at 10 uM after 48 hrs relative to control; format: functional; conditions: read-out: Activity; how it was run: as §1
M14 = assay: Cytotoxicity against human M14 cells assessed as cell growth at 10 uM after 48 hrs relative to control; format: functional; conditions: M14, 48 h, read-out: Activity; how it was run: as §1
HCT-15 = assay: Cytotoxicity against human HCT15 cells assessed as cell growth at 10 uM after 48 hrs relative to control; format: functional; conditions: HCT-15, 48 h, read-out: Activity; how it was run: as §1
COLO 205 = assay: Cytotoxicity against human COLO205 cells assessed as cell growth at 10 uM after 48 hrs relative to control; format: functional; conditions: COLO 205, 48 h, read-out: Activity; how it was run: as §1
IGROV-1 = assay: Cytotoxicity against human IGROV1 cells assessed as cell growth at 10 uM after 48 hrs relative to control; format: functional; conditions: IGROV-1, 48 h, read-out: Activity; how it was run: as §1
MDA-MB-231 = assay: Cytotoxicity against human MDA-MB-231 cells assessed as cell growth at 10 uM after 48 hrs relative to control; format: functional; conditions: MDA-MB-231, 48 h, read-out: Activity; how it was run: as §1
786-0 = assay: Cytotoxicity against human 786-0 cells assessed as cell growth at 10 uM after 48 hrs relative to control; format: functional; conditions: 786-0, 48 h, read-out: Activity; how it was run: as §1
CCRF-CEM = assay: Cytotoxicity against human CCRF-CEM cells assessed as cell growth at 10 uM after 48 hrs relative to control; format: functional; conditions: read-out: Activity; how it was run: as §1
MDA-MB-435 = assay: Cytotoxicity against human MDA-MB-435 cells assessed as cell growth at 10 uM after 48 hrs relative to control; format: functional; conditions: MDA-MB-435, 48 h, read-out: Activity; how it was run: as §1
[1] = target: T1, Proteasome Macropain subunit MB1 (Homo sapiens, UniProt P28074); assay: Inhibition of human 20S proteasome beta5 subunit using Suc-LLVY-AMC as substrate by fluorescence assay
T1 sequence (P28074 whole entry): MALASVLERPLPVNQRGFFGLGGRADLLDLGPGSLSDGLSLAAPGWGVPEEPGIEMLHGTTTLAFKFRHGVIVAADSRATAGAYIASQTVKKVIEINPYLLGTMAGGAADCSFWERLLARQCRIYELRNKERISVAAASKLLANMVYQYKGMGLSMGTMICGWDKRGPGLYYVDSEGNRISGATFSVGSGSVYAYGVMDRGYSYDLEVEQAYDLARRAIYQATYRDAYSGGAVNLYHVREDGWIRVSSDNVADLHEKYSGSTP

[2] = Cytotoxicity against human Hs578T cells assessed as cell growth at 10 uM after 48 hrs relative to control; format: functional; conditions: Hs-578T, read-out: Activity; how it was run: as §1
NCI-H226 = assay: Cytotoxicity against human NCI-H226 cells assessed as cell growth at 10 uM after 48 hrs relative to control; format: functional; conditions: NCI-H226, 48 h, read-out: Activity; how it was run: as §1
SNB-75 = assay: Cytotoxicity against human SNB75 cells assessed as cell growth at 10 uM after 48 hrs relative to control; format: functional; conditions: SNB-75, 48 h, read-out: Activity; how it was run: as §2
A498 = assay: Cytotoxicity against human A498 cells assessed as cell growth at 10 uM after 48 hrs relative to control; format: functional; conditions: A498, 48 h, read-out: Activity; how it was run: as §1
SF-295 = assay: Cytotoxicity against human SF295 cells assessed as cell growth at 10 uM after 48 hrs relative to control; format: functional; conditions: SF-295, 48 h, read-out: Activity; how it was run: as §1
NCI-H23 = assay: Cytotoxicity against human NCI-H23 cells assessed as cell growth at 10 uM after 48 hrs relative to control; format: functional; conditions: NCI-H23, 48 h, read-out: Activity; how it was run: as §1
MCF7 = assay: Cytotoxicity against human MCF7 cells assessed as cell growth at 10 uM after 48 hrs relative to control; format: functional; conditions: MCF7, 48 h, read-out: Activity; how it was run: as §1
U-251 = assay: Cytotoxicity against human U251 cells assessed as cell growth at 10 uM after 48 hrs relative to control; format: functional; conditions: U-251, 48 h, read-out: Activity; how it was run: as §2
HCC 2998 = assay: Cytotoxicity against human HCC2998 cells assessed as cell growth at 10 uM after 48 hrs relative to control; format: functional; conditions: HCC 2998, 48 h, read-out: Activity; how it was run: as §1
OVCAR-5 = assay: Cytotoxicity against human OVCAR5 cells assessed as cell growth at 10 uM after 48 hrs relative to control; format: functional; conditions: OVCAR-5, 48 h, read-out: Activity; how it was run: as §1
HL-60(TB) = assay: Cytotoxicity against human HL-60(TB) cells assessed as cell growth at 10 uM after 48 hrs relative to control; format: functional; conditions: HL-60, 48 h, read-out: Activity
How it was run: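 Run at the NCI as a single-dose screen: each compound at 10 micromolar across the 60-cancer-cell-line panel. Growth of each cell line in compound-containing media was expressed relative to negative-control cultures.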

CAKI-1 = assay: Cytotoxicity against human Caki1 cells assessed as cell growth at 10 uM after 48 hrs relative to control; format: functional; conditions: CAKI-1, 48 h, read-out: Activity; how it was run: as §1
KM12 = assay: Cytotoxicity against human KM12 cells assessed as cell growth at 10 uM after 48 hrs relative to control; format: functional; conditions: KM12, 48 h, read-out: Activity; how it was run: as §1
HCT-116 = assay: Cytotoxicity against human HCT116 cells assessed as cell growth at 10 uM after 48 hrs relative to control; format: functional; conditions: HCT-116, 48 h, read-out: Activity; how it was run: as §1
SK-MEL-2 = assay: Cytotoxicity against human SK-MEL-2 cells assessed as cell growth at 10 uM after 48 hrs relative to control; format: functional; conditions: SK-MEL-2, 48 h, read-out: Activity; how it was run: as §1
HL-60 = assay: Cytotoxicity against human HL60 cells after 48 hrs; format: functional; conditions: HL-60, 48 h

Structure (SMILES): COC(=O)[C@@H](NC(=O)N[C@@H](Cc1ccccc1)C(=O)N[C@H]1CCCCNC(=O)/C=C/[C@H](C(C)C)NC1=O)C(C)C
- growth at 10 µM (OVCAR-3): 1.28%
- growth at 10 µM (SN12C): 75.6%
- growth at 10 µM (SK-MEL-5): 34%
- growth at 10 µM (UACC-257): 58.5%
- growth at 10 µM (LOX IMVI): 15.2%
- growth at 10 µM (OVCAR-8): 92.3%
- growth at 10 µM (SW-620): 38.5%
- growth at 10 µM (NCI/ADR-RES): 105%
- growth at 10 µM (M14): 86.6%
- growth at 10 µM (HCT-15): 94.2%
- growth at 10 µM (COLO 205): 78.5%
- growth at 10 µM (IGROV-1): 45.1%
- growth at 10 µM (MDA-MB-231): 60.8%
- growth at 10 µM (786-0): 97.5%
- growth at 10 µM (CCRF-CEM): 55.1%
- growth at 10 µM (MDA-MB-435): -59.9%
- Ki [1]: 950 nM
- growth at 10 µM [2]: 40.9%
- growth at 10 µM (NCI-H226): 54.7%
- growth at 10 µM (SNB-75): -27.8%
- growth at 10 µM (A498): 104%
- growth at 10 µM (SF-295): 101%
- growth at 10 µM (NCI-H23): 44.1%
- growth at 10 µM (MCF7): 43.8%
- growth at 10 µM (U-251): 17.4%
- growth at 10 µM (HCC 2998): 52.8%
- growth at 10 µM (OVCAR-5): 104%
- growth at 10 µM (HL-60(TB)): 62.5%
- growth at 10 µM (CAKI-1): 98.3%
- growth at 10 µM (KM12): 30.5%
- growth at 10 µM (HCT-116): 26.5%
- growth at 10 µM (SK-MEL-2): 12.7%

Structure (SMILES): COC(=O)[C@@H](NC(=O)N[C@@H](Cc1ccccc1)C(=O)N[C@H]1CCCCNC(=O)/C=C/[C@H](Cc2ccccc2)NC1=O)C(C)C
- growth at 10 µM (OVCAR-3): -36.7%
- growth at 10 µM (SN12C): 29.5%
- growth at 10 µM (SK-MEL-5): 18.6%
- growth at 10 µM (UACC-257): 16.4%
- growth at 10 µM (LOX IMVI): -4.92%
- growth at 10 µM (OVCAR-8): 82%
- growth at 10 µM (SW-620): 23.1%
- growth at 10 µM (NCI/ADR-RES): 98.8%
- growth at 10 µM (M14): 53.9%
- growth at 10 µM (HCT-15): 101%
- growth at 10 µM (COLO 205): 44.6%
- growth at 10 µM (IGROV-1): 30.6%
- growth at 10 µM (MDA-MB-231): 23.2%
- growth at 10 µM (786-0): 71.8%
- growth at 10 µM (CCRF-CEM): 9.59%
- growth at 10 µM (MDA-MB-435): -69.1%
- Ki [1]: 447 nM
- growth at 10 µM [2]: 24.9%
- growth at 10 µM (NCI-H226): -44.2%
- growth at 10 µM (SNB-75): -40.2%
- growth at 10 µM (A498): 40.7%
- growth at 10 µM (SF-295): 51.3%
- growth at 10 µM (NCI-H23): 44.8%
- growth at 10 µM (MCF7): 37.4%
- growth at 10 µM (U-251): 17.8%
- growth at 10 µM (HCC 2998): 5.56%
- growth at 10 µM (OVCAR-5): 87%
- growth at 10 µM (HL-60(TB)): 20.9%
- growth at 10 µM (CAKI-1): 106%
- GI50 (HL-60): 4340 nM
- growth at 10 µM (KM12): 7.99%
- growth at 10 µM (HCT-116): 11.6%
- growth at 10 µM (SK-MEL-2): 0.98%
